Data on one compound can be found in ChEMBL document CHEMBL1828628, “Discovery of a tetrahydroisoquinoline-based hydroxamic acid derivative (ZYJ-34c) as histone deacetylase inhibitor with potent oral antitumor activities” (J Med Chem, 2011).

Calls of active or inactive are those of the source. The rule behind the calls is not given here.

As usually defined, the IC50 is the concentration that gives 50% inhibition. A higher IC50 goes with a need for much substance. Broadly, the T/C is the ratio of treated to control.

Data set [1] deals with Aminopeptidase N (Homo sapiens) (UniProt P15144). Kind of data set: Inhibition of aminopeptidase N.
Aminopeptidase N (Homo sapiens), sequence (P15144 whole entry): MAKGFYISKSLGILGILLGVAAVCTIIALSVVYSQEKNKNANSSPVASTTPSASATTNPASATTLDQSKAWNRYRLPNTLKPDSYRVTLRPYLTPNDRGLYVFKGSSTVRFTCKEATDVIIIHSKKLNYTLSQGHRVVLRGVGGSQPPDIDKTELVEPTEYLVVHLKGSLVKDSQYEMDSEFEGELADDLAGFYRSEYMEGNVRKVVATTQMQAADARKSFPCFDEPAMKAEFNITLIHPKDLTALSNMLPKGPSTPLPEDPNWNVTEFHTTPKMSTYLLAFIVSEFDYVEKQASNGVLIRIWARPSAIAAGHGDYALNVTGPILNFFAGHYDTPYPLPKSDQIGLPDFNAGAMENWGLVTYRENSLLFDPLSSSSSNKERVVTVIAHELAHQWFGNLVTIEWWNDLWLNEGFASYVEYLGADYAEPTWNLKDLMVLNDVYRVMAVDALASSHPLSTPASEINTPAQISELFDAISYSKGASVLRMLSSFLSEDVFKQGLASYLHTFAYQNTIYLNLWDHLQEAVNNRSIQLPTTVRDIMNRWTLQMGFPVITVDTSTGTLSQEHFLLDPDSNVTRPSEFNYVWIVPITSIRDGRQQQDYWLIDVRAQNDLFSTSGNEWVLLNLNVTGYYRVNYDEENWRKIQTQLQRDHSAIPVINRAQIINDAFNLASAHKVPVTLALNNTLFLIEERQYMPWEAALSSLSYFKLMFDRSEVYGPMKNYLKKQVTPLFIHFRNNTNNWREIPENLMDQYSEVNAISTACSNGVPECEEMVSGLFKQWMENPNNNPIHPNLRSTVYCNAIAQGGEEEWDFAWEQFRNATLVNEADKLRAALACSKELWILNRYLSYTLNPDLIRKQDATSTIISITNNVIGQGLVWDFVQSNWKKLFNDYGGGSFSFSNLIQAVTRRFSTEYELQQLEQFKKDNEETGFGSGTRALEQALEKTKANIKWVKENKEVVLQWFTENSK
For data set [2], the system named is HCT-116. Kind of data set: Antiproliferative activity against human HCT116 cells after 48 hrs by MTT assay. The class given is functional, cell-based. Particulars: HCT-116, 48 h. In outline: (§1)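 Cells kept in RPMI1640 with 10% FBS at 37 °C, 5% CO2. Cells were passaged into 96-well plates the day before dosing and left ≥4 h before compound addition. Exposure was 48 h, then 0.5% MTT for 4 h. Formazan was extracted with DMSO for 15 min and read at 570 nm. IC50 was derived from inhibition ratios; mean of three experiments.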
In general terms: Formazan colour is commonly taken as a measure of viable cells.

The subject of another data set is PC-3. Kind of data set: Antiproliferative activity against human PC3 cells after 48 hrs by MTT assay. Type of data set: functional, cell-based. Particulars: PC-3, 48 h.
In data set [3] the test system is HCT-116. Kind of data set: Antitumor activity against human HCT116 cells xenografted in BALB/c nu mouse assessed as tumor growth inhibition administered as po qd for 19 days relative to control. Type of data set: functional, organism-based. Put shortly:
(§2)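 Female athymic BALB/c-nu mice, 5–6 weeks old, were inoculated subcutaneously in the right flank with RPMI1640/10% FBS-cultured tumor cells (5 × 10^6 for MDA-MB-231). At about 100 mm3 (~10 days), mice were randomized 6 per group and dosed orally or intraperitoneally for 19 days. Vehicle controls received PBS containing DMSO. TGI = (control − treated mean tumor weight)/control mean tumor weight, at end of treatment.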

Data set [4] relates to Mus musculus. Kind of data set: Toxicity in human MDA-MB-231 cells xenografted BALB/c nu mouse assessed as change in body weight at 90 mg/kg, ip qd for 19 days. The class given is organism-based. Further details: dose 90 mg/kg, route intraperitoneal. Particulars: in vivo, 456 h. In outline: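 Female BALB/c-nu mice, 5–6 weeks old, bearing subcutaneous right-flank xenografts. Mice were randomized 6 per group at about 100 mm3 tumor size. Dosing was oral or intraperitoneal for 19 days; controls received an equal volume of PBS containing DMSO. Body weight was monitored regularly during treatment, and tumors were measured by caliper every three days.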
In general terms: In xenograft studies the graft and the host belong to different species.

Data set [5] has as its system Mus musculus. Kind of data set: Toxicity in human HCT116 cells xenografted BALB/c nu mouse assessed as signs of organ toxicity at 90 mg/kg, po qd for 19 days. The class given is organism-based, HCT-116. Set-up: dose 90 mg/kg, route oral. Particulars: in vivo, 456 h.
The subject of data set [6] is H22. Kind of data set: Antitumor activity against mouse H22 cells xenografted in Kunming mouse assessed as reduction of pulmonary metastatic nodes in lungs at 60 mg/kg, po qd for 14 days. The class given is functional, organism-based. Further details: dose 60 mg/kg.
In data set [7] the test system is MDA-MB-231. Kind of data set: Antitumor activity against human MDA-MB-231 cells xenografted in BALB/c nu mouse assessed as tumor growth inhibition administered as ip qd for 19 days. Type of data set: functional, organism-based. In outline:
as §2

Data set [8] concerns H22. Kind of data set: Antitumor activity against mouse H22 cells xenografted in Kunming mouse assessed as reduction of pulmonary metastatic nodes in lungs at 90 mg/kg, po qd for 14 days. Further details: dose 90 mg/kg. The class given is functional, organism-based.
Data set [9] concerns MDA-MB-231. Kind of data set: Antiproliferative activity against human MDA-MB-231 cells after 48 hrs by MTT assay. Type of data set: functional, cell-based. The following applies: MDA-MB-231, 48 h. Put shortly:
as §1

In data set [10] the target is T1, Protein deacetylase HDAC6 (Homo sapiens, UniProt Q9UBN7).
T1 sequence (Q9UBN7 whole entry): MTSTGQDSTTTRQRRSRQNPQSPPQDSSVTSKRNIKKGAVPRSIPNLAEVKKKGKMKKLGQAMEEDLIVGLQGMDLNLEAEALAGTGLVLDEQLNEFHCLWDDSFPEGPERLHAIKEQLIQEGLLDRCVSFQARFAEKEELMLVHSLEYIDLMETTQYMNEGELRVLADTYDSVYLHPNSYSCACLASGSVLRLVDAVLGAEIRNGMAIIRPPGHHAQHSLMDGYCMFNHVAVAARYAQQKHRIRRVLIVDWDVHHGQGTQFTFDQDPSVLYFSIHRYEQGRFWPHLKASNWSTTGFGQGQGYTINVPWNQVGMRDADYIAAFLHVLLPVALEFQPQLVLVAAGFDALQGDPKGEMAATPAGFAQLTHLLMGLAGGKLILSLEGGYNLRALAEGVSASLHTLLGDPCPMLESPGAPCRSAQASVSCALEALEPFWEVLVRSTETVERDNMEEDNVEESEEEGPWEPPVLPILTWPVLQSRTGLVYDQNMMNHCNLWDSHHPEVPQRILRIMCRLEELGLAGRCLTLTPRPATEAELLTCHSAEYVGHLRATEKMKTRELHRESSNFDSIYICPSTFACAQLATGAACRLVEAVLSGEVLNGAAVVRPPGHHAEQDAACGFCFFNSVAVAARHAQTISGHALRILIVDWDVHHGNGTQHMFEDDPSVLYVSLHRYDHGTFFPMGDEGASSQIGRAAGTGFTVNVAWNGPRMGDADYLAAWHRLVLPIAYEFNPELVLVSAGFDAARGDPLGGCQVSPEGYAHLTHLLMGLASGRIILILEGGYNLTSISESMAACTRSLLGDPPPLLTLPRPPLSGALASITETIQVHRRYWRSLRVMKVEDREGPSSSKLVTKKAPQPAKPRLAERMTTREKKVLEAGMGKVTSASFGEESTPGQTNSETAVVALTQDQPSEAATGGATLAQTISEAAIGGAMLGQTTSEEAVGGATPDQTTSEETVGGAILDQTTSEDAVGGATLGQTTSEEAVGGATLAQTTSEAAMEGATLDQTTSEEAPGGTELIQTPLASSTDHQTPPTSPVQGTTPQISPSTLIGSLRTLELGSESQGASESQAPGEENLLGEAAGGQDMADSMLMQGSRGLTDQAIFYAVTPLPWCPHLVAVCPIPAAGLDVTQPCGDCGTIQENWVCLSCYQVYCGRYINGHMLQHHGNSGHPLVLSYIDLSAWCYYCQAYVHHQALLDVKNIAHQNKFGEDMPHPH
Kind of data set: Inhibition of HDAC6 using Boc-Lys (acetyl)-AMC as substrate after 30 mins by fluorescence assay. In outline:
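Enzyme (HeLa nuclear extract, HDAC6 or HDAC8) preincubated 5 min with a series of compound concentrations. Fluorogenic Boc-Lys(acetyl)-AMC substrate then added and incubated 37 °C for 30 min. Reaction stopped with developer containing trypsin and TSA, 20 min at 37 °C. Fluorescence read at ex 390/em 460 nm. Inhibition taken relative to control wells; IC50 from regression of concentration/inhibition data.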

Data set [11] has as its system Mus musculus. Kind of data set: Toxicity in mouse H22 cells xenografted Kunming mouse assessed as signs of organ toxicity at 60 mg/kg, po qd for 19 days. Type of data set: organism-based. Set-up: dose 60 mg/kg, route oral. Particulars: in vivo, 456 h.
Data set [12] is described as follows: Antiproliferative activity against human ES2 cells after 48 hrs by MTT assay. The class given is functional, cell-based. The following applies: ES-2, 48 h. In outline: as §1
Data set [13] has as its target 72 kDa type IV collagenase (Homo sapiens) (UniProt P08253). Kind of data set: Inhibition of MMP2.
Data set [14] has as its system HCT-116. Kind of data set: Antitumor activity against human HCT116 cells xenografted in BALB/c nu mouse assessed as tumor growth inhibition at 90 mg/kg, po qd for 19 days relative to control. The class given is functional.
The subject of data set [15] is Mus musculus. Kind of data set: Toxicity in human MDA-MB-231 cells xenografted BALB/c nu mouse assessed as signs of organ toxicity at 60 mg/kg, ip qd for 19 days. Type of data set: organism-based. Further details: dose 60 mg/kg, route intraperitoneal. Particulars: in vivo, 456 h.
A further data set concerns K562. Kind of data set: Antiproliferative activity against human K562 cells after 48 hrs by MTT assay. Type of data set: functional, cell-based. Particulars: K562, 48 h. Put shortly: as §1

72 kDa type IV collagenase (Homo sapiens), sequence (P08253 110-660 limits assumed): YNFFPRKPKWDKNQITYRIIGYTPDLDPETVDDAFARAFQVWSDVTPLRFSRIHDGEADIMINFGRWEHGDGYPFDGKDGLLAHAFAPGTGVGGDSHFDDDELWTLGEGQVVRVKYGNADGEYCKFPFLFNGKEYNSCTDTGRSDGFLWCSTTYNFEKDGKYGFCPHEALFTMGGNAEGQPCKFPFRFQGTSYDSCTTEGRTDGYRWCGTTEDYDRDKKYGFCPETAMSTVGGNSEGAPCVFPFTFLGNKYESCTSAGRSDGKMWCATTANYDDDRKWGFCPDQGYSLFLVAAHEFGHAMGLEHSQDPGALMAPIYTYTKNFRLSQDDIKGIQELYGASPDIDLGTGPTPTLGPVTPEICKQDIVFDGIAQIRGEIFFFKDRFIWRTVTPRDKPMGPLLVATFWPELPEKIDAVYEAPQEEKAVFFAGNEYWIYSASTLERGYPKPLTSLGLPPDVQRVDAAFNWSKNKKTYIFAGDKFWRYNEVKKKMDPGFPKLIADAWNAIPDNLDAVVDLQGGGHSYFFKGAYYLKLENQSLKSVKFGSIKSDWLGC

`CC[C@H](C)[C@H](NC(=O)CC(C)(C)C)C(=O)N1Cc2cc(OCC(=O)NO)ccc2C[C@H]1C(=O)Nc1ccc(OC)cc1`: the inhibition result in data set [1] is “Active”. The IC50 with HCT-116 [2] was determined as 770 nM; with PC-3 it was 830 nM; with MDA-MB-231 [9] it was 580 nM; in data set [10] it was 56 nM; in data set [12], 12900 nM; in the data set with K562, 3470 nM. Moreover, the TGI result in the data set on HCT-116 [3] and with MDA-MB-231 [7] was “Dose-dependent effect” in each case. Also, the Activity entry in the data set on Mus musculus [4], with Mus musculus [5], in the data set on Mus musculus [11] and in the data set with Mus musculus [15] was “Non-toxic” each time. Further, the outcome in the data set on H22 [6] and in the data set with H22 [8] was Active. Besides, the inhibition entry in data set [13] was “inactive”. Besides, the T/C in the data set on HCT-116 [14] stood at 53%. For the same compound, the inhibition in vivo at 90 mg/kg in the data set with HCT-116 [14] (Mus musculus, HCT-116, 456 h, read-out: TGI) worked out at 59%.
